Laboratory results published in ChEMBL document CHEMBL1156385, “Macharistol, a new cytotoxic cinnamylphenol from the stems of Machaerium aristulatum” (J Nat Prod, 2001).
≈ marks a conversion by molar mass, not a printed value. Calls of active or inactive are those of the source. The rule behind the calls is not given here.

Key:
[1] = test system: KB; assay: Cytotoxicity against human KB cells; assay type: functional, cell-based
[2] = test system: KB; assay: Growth inhibition of human KB cells implanted at intraperitoneal compartment of athymic NCr nu/nu mouse at 25 mg/kg, ip administered once daily after 3 to 6 days of fiber implantation measured on day 7 by hollow fiber assay; assay type: functional; details: read-out: GI
How it was run: (§1)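 Hollow fibers carrying KB (7.5 × 10⁵ cells/mL), Col-2 (10⁶ cells/mL) or hTERT-RPE1 (2.5 × 10⁶ cells/mL) cells were implanted i.p. and s.c. in female athymic NCr nu/nu mice. Compound was coprecipitated with PVP (MW 360 000) and dissolved in PBS. Doses of 6.25, 12.5 or 25 mg/kg were given i.p. once daily on days 3–6 after implantation. Fiber cell growth inhibition was measured.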

[3] = Growth inhibition of human telomerase […] RPE1 cells implanted at intraperitoneal compartment of athymic NCr nu/nu mouse at 25 mg/kg, ip administered once daily after 3 to 6 days of fiber implantation measured on day 7 by hollow fiber assay; assay type: functional, TERT-RPE1; details: RPE-1, ip, read-out: GI; how it was run: as §1
[4] = test system: Mus musculus; assay: Toxicity in athymic NCr nu/nu mouse implanted with human KB cells at subcutaneous compartment assessed as body weight loss at 25 mg/kg, ip administered once daily after 3 to 6 days of fiber implantation measured on day 7 by hollow fiber assay; assay type: organism-based; set-up: dose 25 mg/kg; details: in vivo, sc
How it was run: (§2)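 Female athymic NCr nu/nu mice carried i.p. and s.c. hollow fibers with KB, Col-2 or hTERT-RPE1 cells. They received the PVP-coprecipitated compound in PBS at 6.25, 12.5 or 25 mg/kg i.p. once daily on days 3–6 after implantation. Toxicity was followed as body weight, recorded daily.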

[5] = test system: Col2; assay: Cytotoxicity against human Col2 cells; assay type: functional, cell-based
[6] = test system: Mus musculus; assay: Toxicity in athymic NCr nu/nu mouse implanted with human Col2 cells at subcutaneous compartment assessed as body weight loss at 25 mg/kg, ip administered once daily after 3 to 6 days of fiber implantation measured on day 7 by hollow fiber assay; assay type: organism-based; set-up: dose 25 mg/kg; details: in vivo, sc; how it was run: as §2
[7] = test system: Mus musculus; assay: Toxicity in athymic NCr nu/nu mouse implanted with human telomerase […] RPE1 cells at subcutaneous compartment assessed as body weight loss at 25 mg/kg, ip administered once daily after 3 to 6 days of fiber implantation measured on day 7 by hollow fiber assay; assay type: organism-based; set-up: dose 25 mg/kg; details: in vivo, sc; how it was run: as §2
[8] = test system: LNCaP; assay: Cytotoxicity against human LNCAP cells; assay type: functional, cell-based
[9] = test system: Col2; assay: Growth inhibition of human Col2 cells implanted at subcutaneous compartment of athymic NCr nu/nu mouse at 25 mg/kg, ip administered once daily after 3 to 6 days of fiber implantation measured on day 7 by hollow fiber assay; assay type: functional; details: Col2, sc, read-out: GI; how it was run: as §1
[10] = test system: Mus musculus; assay: Toxicity in athymic NCr nu/nu mouse implanted with human KB cells at intraperitoneal compartment assessed as body weight loss at 25 mg/kg, ip administered once daily after 3 to 6 days of fiber implantation measured on day 7 by hollow fiber assay; assay type: organism-based; set-up: dose 25 mg/kg, route intraperitoneal; details: in vivo; how it was run: as §2
[11] = test system: KB; assay: Growth inhibition of human KB cells implanted at subcutaneous compartment of athymic NCr nu/nu mouse at 25 mg/kg, ip administered once daily after 3 to 6 days of fiber implantation measured on day 7 by hollow fiber assay; assay type: functional; details: sc, read-out: GI; how it was run: as §1
[12] = test system: Mus musculus; assay: Toxicity in athymic NCr nu/nu mouse implanted with human Col2 cells at intraperitoneal compartment assessed as body weight loss at 25 mg/kg, ip administered once daily after 3 to 6 days of fiber implantation measured on day 7 by hollow fiber assay; assay type: organism-based; set-up: dose 25 mg/kg, route intraperitoneal; details: in vivo; how it was run: as §2
[13] = Growth inhibition of human telomerase […] RPE1 cells implanted at subcutaneous compartment of athymic NCr nu/nu mouse at 25 mg/kg, ip administered once daily after 3 to 6 days of fiber implantation measured on day 7 by hollow fiber assay; assay type: functional, TERT-RPE1; details: RPE-1, sc, read-out: GI; how it was run: as §1
[14] = test system: Mus musculus; assay: Toxicity in athymic NCr nu/nu mouse implanted with human telomerase […] RPE1 cells at intraperitoneal compartment assessed as body weight loss at 25 mg/kg, ip administered once daily after 3 to 6 days of fiber implantation measured on day 7 by hollow fiber assay; assay type: organism-based; set-up: dose 25 mg/kg, route intraperitoneal; details: in vivo; how it was run: as §2
[15] = test system: Col2; assay: Growth inhibition of human Col2 cells implanted at intraperitoneal compartment of athymic NCr nu/nu mouse at 25 mg/kg, ip administered once daily after 3 to 6 days of fiber implantation measured on day 7 by hollow fiber assay; assay type: functional; details: read-out: GI; how it was run: as §1

Compound: COc1ccc2c(c1)O[C@@H]1c3ccc(O)cc3OC[C@H]21
- EC50 [1]: 2.4 µg/mL (≈ 8.88 µM)

Compound: COc1ccc(-c2coc3cc(O)ccc3c2=O)cc1
- Activity [1]: inactive

Compound: Oc1ccc2c(c1)OC[C@@H]1c3cc4c(cc3O[C@H]21)OCO4
- Activity [1]: inactive

Compound: COc1c(O)cc(C/C=C/c2ccccc2)c(OC)c1O [MACHARISTOL]
- EC50 [1]: 1.7 µg/mL (≈ 5.94 µM)
- inhibition in vivo at 25 mg/kg [2]: 23%
- inhibition in vivo at 25 mg/kg [3]: 31%
- Activity [4]: Non-toxic
- EC50 [5]: 3 µg/mL (≈ 10.5 µM)
- Activity [6]: Non-toxic
- Activity [7]: Non-toxic
- EC50 [8]: 2.4 µg/mL (≈ 8.38 µM)
- inhibition in vivo at 25 mg/kg [9]: 35%
- Activity [10]: Non-toxic
- inhibition in vivo at 25 mg/kg [11]: 0%
- Activity [12]: Non-toxic
- inhibition in vivo at 25 mg/kg [13]: 45%
- Activity [14]: Non-toxic
- inhibition in vivo at 25 mg/kg [15]: 35%
